In ChEMBL document CHEMBL1138799, “4-benzyl- and 4-benzoyl-3-dimethylaminopyridin-2(1H)-ones, a new family of potent anti-HIV agents: optimization and in vitro evaluation against clinically important HIV mutant strains” (J Med Chem, 2004):

Key:
[1] = test system: Human immunodeficiency virus 1; experiment: Inhibitory activity against wild type HIV-1 LAI cell line; assay type: functional, organism-based; settings: Human immunodeficiency virus 1, LAI
How it was run: (§1)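 MT4 human T-lymphoblastoid cells were grown in RPMI 1640 with 10% fetal calf serum and antibiotics at 37 °C and 5% CO2. A compound concentration series was combined with HIV-1 LAI at 200 CCID50/well and 30 000 cells/well. Mock-infected cultures with the same concentrations were run in parallel to measure cytotoxicity. After 5 days, cell viability was read by MTT colorimetry. EC50 is the concentration giving 50% infection versus the drug-free control.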

[2] = test system: Human immunodeficiency virus 1; experiment: Selectivity index of cytotoxic activity (CC50) to inhibitory activity (IC50) relative to LAI cell line; assay type: functional; how it was run: as §1
[3] = test system: Human immunodeficiency virus 1; experiment: Inhibitory activity against HIV-1 mutant strain 188L; assay type: functional, organism-based
How it was run: (§2)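 Mutant HIV-1 made by recombining mutant PR-RT sequence into a PR-RT-deleted HXB2 proviral clone. Serial compound concentrations plated, then virus (200 CCID50/well) and MT4 cells (30 000 cells/well; RPMI 1640, 10% FCS) added; 5 days at 37 °C, 5% CO2; viability read by MTT. EC50 = concentration giving 50% infection versus drug-free control; mock-infected cultures run in parallel for toxicity.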

[4] = test system: Human immunodeficiency virus 1; experiment: Inhibitory activity against HIV-1 mutant strain 181C; assay type: functional, organism-based; how it was run: as §2
[5] = test system: Human immunodeficiency virus 1; experiment: Inhibitory activity against HIV-1 mutant strain 103N; assay type: functional, organism-based; how it was run: as §2

Structure (SMILES)	IC50 [1]	Selectivity index [2]	IC50 [3]	IC50 [4]	IC50 [5]
CCc1c(C)nc(O)c(N(C)C)c1C(=O)c1cccc(C=O)c1	8 nM	2510	10000 nM	1250 nM	120 nM
CCc1c(C)nc(O)c(N(C)C)c1Cc1ccccc1	4 nM	25100	7940 nM	500 nM	200 nM
C/C=C/c1cccc(C(=O)c2c(CC)c(C)nc(O)c2N(C)C)c1	5 nM	10000	390 nM	390 nM	150 nM
CCc1c(C)nc(O)c(N(C)C)c1C(=O)c1ccc(C)o1	10 nM	10000	50100 nM	1580 nM	250 nM
C=Cc1cccc(C(=O)c2c(CC)c(C)nc(O)c2N(C)C)c1	2 nM	12600	790 nM	630 nM	30 nM
CCc1c(C)nc(O)c(N(C)C)c1Cc1ccccc1Cl	6 nM	15900	790 nM	200 nM	390 nM
CCc1c(C)nc(O)c(N(C)C)c1C(=O)c1cc(Br)cs1	3 nM	10000	10000 nM	630 nM	100 nM
CCc1c(C)nc(O)c(N(C)C)c1Cc1nccn1C	100000 nM	1	100000 nM		
CCc1c(C)nc(O)c(N(C)C)c1Cc1cn(C)c2ccccc12	30 nM	2510	250 nM	310 nM	390 nM
CCc1c(C)nc(O)c(N(C)C)c1C(=O)c1cccc(/C=C\C#N)c1	4 nM	25100	40 nM	10 nM	3 nM
CCc1c(C)nc(O)c(N(C)C)c1Cc1ccc(N(C)C)cc1	1250 nM	8		10000 nM	10000 nM
CCc1c(C)nc(O)c(N(C)C)c1C(=O)c1cccc(C)c1	2 nM	39800	1990 nM		
CCc1c(C)nc(O)c(N(C)C)c1Cc1ccc(OC)c(C)c1	390 nM	251			
CCc1c(C)nc(O)c(N(C)C)c1Cc1ccc(Cl)cc1	190 nM	50		6310 nM	

The next lines start with results.

IC50 [1]	Structure (SMILES)	Selectivity index [2]	IC50 [3]	IC50 [4]	IC50 [5]
100 nM	CCc1c(C)nc(O)c(N(C)C)c1C(=O)c1cccc(/C=C/c2ccsc2)c1	1000			
150 nM	CCOC(=O)/C(C#N)=C\c1cccc(C(=O)c2c(CC)c(C)nc(O)c2N(C)C)c1	631			
20 nM	CCc1c(C)nc(O)c(N(C)C)c1C(=O)c1cccc(/C=C/c2ccco2)c1	5010			
1580 nM	CCc1c(C)nc(O)c(N(C)C)c1Cc1ccc(Br)cc1	63			
1000 nM	CCc1c(C)nc(O)c(N(C)C)c1C(=O)c1cccc(/C=C(\C#N)c2ccccc2)c1	16			
1580 nM	CCc1c(C)nc(O)c(N(C)C)c1C(=O)c1cccc(/C=C\c2ccccn2)c1	63			
390 nM	CCc1c(C)nc(O)c(N(C)C)c1C(=O)c1cccc(-c2ccccc2)c1	251			
390 nM	CCc1c(C)nc(O)c(N(C)C)c1C(=O)c1cccc(N(C)C)c1	251			
310 nM	CCc1c(C)nc(O)c(N(C)C)c1C(=O)c1cccc(/C=C/c2cccn2C)c1	158			
250 nM	CCc1c(C)nc(O)c(N(C)C)c1C(=O)c1cccc(/C=C/c2ccccc2)c1	398			
390 nM	CCc1c(C)nc(O)c(N(C)C)c1C(=O)c1cccc(CN)c1	251			
70 nM	CCc1c(C)nc(O)c(N(C)C)c1C(=O)c1cccc(/C=C/c2cccs2)c1	1260			
1990 nM	CCc1c(C)nc(O)c(N(C)C)c1C(=O)c1cccc(N(CC)CC)c1	50			
70 nM	CCc1c(C)nc(O)c(N(C)C)c1C(=O)c1cccc(/C=C\c2cccnc2)c1	631			
10 nM	CCc1c(C)nc(O)c(N(C)C)c1C(=O)c1cccc(C=C(C#N)C#N)c1	3980			
3 nM	CCc1c(C)nc(O)c(N(C)C)c1C(=O)c1cc(F)cc(C(F)(F)F)c1	31600			
1580 nM	CCc1c(C)nc(O)c(N(C)C)c1C(=O)c1cccc(/C=C\Cc2ccccc2)c1	32			
1000 nM	CCc1c(C)nc(O)c(N(C)C)c1C(=O)c1cccc(NS(C)(=O)=O)c1	100			
1250 nM	CCc1c(C)nc(O)c(N(C)C)c1C(=O)c1cccc(/C=C\c2ccccc2)c1	79			
10 nM	CCOc1cccc(Cc2c(CC)c(C)nc(O)c2N(C)C)c1	794			
